Assay outcomes deposited in PubChem by Broad Institute.
Hits are enriched below; roughly 2.6% of the tested compounds scored in any of these assays.
E-selectin induc = induces E-selectin expression in human endothelial cells. HUVEC E-selectin immunofluorescence imaging; normalized: neutral wells 0, TNF-alpha wells 100. P16581. hit rate 0.37% among 260,000. activation, % at 7.58 µM;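 active = mean E-selectin-positive cell signal at least 10% of the positive control, reached in at least 60% of replicates, without over 20% cell loss; inconclusive = no rule given, readout overlaps actives, possibly toxicity-flagged; inactive = the rest, including those meeting only one limit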
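Read-out basis: % PE-positive cells; Test system: HUVEC primary endothelial cells; Technique: immunofluorescence imaging; Dosing: single-point compound dose.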
RAD54 inh = RAD54 (human) branch migration inhibition; Q92698; inhibition, % at 10.4 µM; RAD54 Holliday junction branch migration, FAM/BHQ fluorescence; hit rate 0.14% among 360,000;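 active = mean normalized replicate activity at least 40 and at least half of replicates scoring 40 or more; inconclusive = only one of the two criteria met; inactive = mean below 40 and under half of replicates reaching 40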;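 also: 0% = median of neutral control wells and 100% = median of positive control wells; inhibitors cause a drop in the FAM fluorescence signal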
Ecoli rRNA inh = inhibits bacterial ribosomal RNA function over humanized ribosomes | E. coli WT GFP vs humanized-ribosome RFP mutants, fluorescence, 24 h; hits give low values; DMSO median 0, no signal -100 | GFP signal change (wild-type ribosome), % (no concentration beside the values) | hit rate 1.6% among 350,000;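 active = significant combined selectivity score with lowered wild-type GFP, culture density cut under 30%, mutant RFP and density less affected; inactive = any of these conditions unmet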
AF4-AF9 inh = inhibitors of human MLL-AF4/AF9 interaction; P42568; AlphaScreen, biotin-AF4 peptide binding to FLAG-AF9; inhibition, % at 10 µM; hit rate 0.47% among 350,000;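 active = every replicate reaching a set inhibition limit, whatever the replicate mean, cut at about 25% in these data; inconclusive = mean inhibition reaches that limit but some replicates miss it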;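 also: 0% = plate neutral control median and 100% = total signal loss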
RAD52 inh = blocks human RAD52 DNA annealing | P43351 | recombinant RAD52 DNA annealing, FRET fluorescence | inhibition, % at 18.7 µM | hit rate 0.46% among 360,000 | AID 651710;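 active = every replicate showing at least 50% inhibition; inconclusive = mean inhibition at least 50% but not in every replicate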
Target sequence (P43351 whole entry, looked up): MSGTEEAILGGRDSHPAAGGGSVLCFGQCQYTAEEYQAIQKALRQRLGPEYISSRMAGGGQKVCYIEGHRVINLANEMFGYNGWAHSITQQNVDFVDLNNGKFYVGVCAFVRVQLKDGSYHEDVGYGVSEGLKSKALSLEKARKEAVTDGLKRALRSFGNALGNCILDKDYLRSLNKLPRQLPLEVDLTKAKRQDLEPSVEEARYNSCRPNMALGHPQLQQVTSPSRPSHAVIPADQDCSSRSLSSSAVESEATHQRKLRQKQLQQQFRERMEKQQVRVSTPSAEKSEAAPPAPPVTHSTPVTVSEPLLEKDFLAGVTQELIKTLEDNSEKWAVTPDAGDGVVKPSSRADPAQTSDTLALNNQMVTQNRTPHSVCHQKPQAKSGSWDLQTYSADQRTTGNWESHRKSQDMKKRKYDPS
INS-1E GSIS act = primary screen for activators of insulin secretion dependent on glucose, INS-1E cells, GLuc reporter luminescence; AID 743287; INS-1E GLuc reporter insulin secretion, 2-3 h; activation, % at 16.6 µM; hit rate 0.61% among 370,000;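 active = lowest replicate activation of at least 40%, so every replicate reaches that level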;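 also: 0% = median of neutral control wells and 100% = median of IBMX positive control wells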
* hit, by the source's call; ? = inconclusive; · = no result shown.

SMILES | E-selectin induc | RAD54 inh | Ecoli rRNA inh | AF4-AF9 inh | RAD52 inh | INS-1E GSIS act
COc1ccc2cc(CN(Cc3cccnc3)Cc3nnnn3Cc3ccccc3)c(=O)[nH]c2c1 | · | · | -28* | 6 | -9 | -5
Cc1noc(C)c1NC(=O)N(C)C[C@H]1Oc2c(NS(=O)(=O)c3ccc(Cl)cc3)cccc2C(=O)N([C@@H](C)CO)C[C@H]1C | 0 | 7 | 0 | -2 | 0 | 8
CNC[C@H]1Oc2ccc(N(C)C)cc2C(=O)N([C@@H](C)CO)C[C@H]1C | 129* | 2 | -2 | -2 | -7 | 8
O=C(c1cccnc1)N1CC[C@@H]2[C@H](CO)Nc3ccc(-c4cccc(F)c4)cc3[C@@H]21 | ? | -9 | -6 | 0 | -113 | -17
CCN(Cc1ccccc1)S(=O)(=O)c1ccccc1Br | 0 | -9 | -47 | -1 | -9 | 41*
CCOc1ccc(-n2nnnc2-c2nc3ccccc3s2)cc1 | · | · | · | · | · | 90*
Cc1cccc2nc(-c3cccnc3)c(Nc3ccccc3)n12 | · | 3 | -36* | 4 | -10 | 16
CSc1ccc2nnc(-c3cccc(F)c3)n2n1 | · | 7 | · | · | · | 53*
CCOC(=O)c1c(S(=O)(=O)NCCc2ccccc2)c(C)n(C)c1C | · | -3 | -4 | 12 | -16 | -9
COc1ccc(CN(C)C[C@H]2Oc3c(NC(=O)Nc4c(C)noc4C)cccc3C(=O)N([C@H](C)CO)C[C@H]2C)cc1 | 1 | -7 | 4 | -2 | 6 | 34
Cc1noc(C)c1NC(=O)N(C)C[C@H]1Oc2ccc(NC(=O)Nc3cccc4ccccc34)cc2C(=O)N([C@H](C)CO)C[C@H]1C | 1 | -2 | 1 | 1 | 8 | -6
Cn1ccnc1SCC(=O)c1ccc(Cl)cc1 | · | 9 | -32* | 1 | -5 | 2
CCC(C)(C)c1ccc(Oc2cccc(C(=O)O)c2)cc1 | 0 | 9 | -8 | -2 | -18 | 38
CC(=O)N1CCN(C2=Nc3cccc4cccc2c34)CC1 | · | 28 | · | · | · | ·
COc1ccccc1N(C(=O)c1snc(C(N)=O)c1N)C(C(=O)NCc1ccccc1)c1ccc(O)cc1 (centres undefined) | 0 | -3 | -11 | -9 | -14 | -14
CC(=O)c1ccccc1OCC(O)CN1CCN(CCN2C(=O)c3cccc4cccc(c34)C2=O)CC1 (centres undefined) | -2 | · | -18 | 1 | 24 | 4
CCOC(=O)C1(C)CCCCN1C(=O)c1cccc(Cl)c1 (centres undefined) | 0 | -10 | · | -2 | -14 | 96*
C[C@H]1CN([C@@H](C)CO)C(=O)c2ccccc2-c2ccccc2CO[C@@H]1CN(C)C(=O)Nc1cccc(F)c1 | 0 | 5 | 0 | -4 | 11 | -13
COc1ccc(OC)c(NC2=C(Cl)C(=O)N(Cc3ccccc3)C2=O)c1 | 0 | -27 | · | 27* | -10 | 10
CC1c2ccsc2CCN1C(=O)NC(=O)c1ccc(Cl)cc1 (centres undefined) | · | -5 | 15 | 2 | 4 | -9
O=C(N/N=C/c1cc([N+](=O)[O-])ccc1O)NC12CC3CC(CC(C3)C1)C2 | · | · | · | 1 | -6 | ·
O=C(CN1C(=O)c2ccccc2C1=O)Nc1cccc(Cl)c1 | 0 | 7 | 11 | 1 | -7 | 2
CN1CCN(C(=O)C[C@@H]2CC[C@@H]3[C@H](COC[C@H](O)CN3C(=O)Nc3ccc(Cl)cc3)O2)CC1 | 0 | -8 | -18* | -8 | -8 | -1
Cc1noc(C)c1NC(=O)N(C)C[C@@H]1OCCCC[C@@H](C)Oc2ccc(NS(=O)(=O)c3ccccc3)cc2C(=O)N([C@@H](C)CO)C[C@H]1C | 0 | -1 | 1 | -5 | 5 | -1
Cc1ccc(-c2cnc3c(c2)C(=O)N([C@@H](C)CO)C[C@H](C)[C@@H](CN(C)Cc2ccccc2C(=O)O)O3)cc1 | · | -10 | 0 | 0 | 0 | 8
SMILES | E-selectin induc | RAD54 inh | Ecoli rRNA inh | AF4-AF9 inh | RAD52 inh | INS-1E GSIS act
CS(=O)(=O)Nc1ccc2c(c1)[C@H]1C[C@@H](CC(=O)NCc3ccccn3)O[C@H](CO)[C@H]1O2 | 0 | -5 | 2 | 2 | -26 | 7
COCC(=O)N1C[C@H]2[C@@H](c3ccccc31)[C@H](CO)N2Cc1ccccc1F | 0 | -8 | 2 | -14 | 13 | 12
CC1=NN(c2ccccc2)C(=O)C1N=Nc1ccccc1 (centres undefined) | 60* | · | -1 | 2 | -16 | -5
Cn1c2ccccc2c2ccc3c(c21)C(=O)C=CC3=O | 1 | · | -25* | 4 | -1 | ·
COc1ccc(NC(=O)N2CCCCN3[C@@H](CO)[C@H](c4ccc(C5=CCCCC5)cc4)[C@@H]3C2)cc1 | 0 | 1 | -60 | 21 | 71* | -26
COc1ccccc1-c1ccc(C2[C@@H]3CN(S(=O)(=O)c4ccccc4)C[C@H]2N3)cc1 (some centres undefined) | 0 | · | -55 | · | 55* | -9
Cc1ccc(S(=O)(=O)N[C@H]2CC[C@H](CCNC(=O)CN3CCOCC3)O[C@H]2CO)cc1 | -1 | 2 | 0 | -1 | -46 | 6
CCCC#Cc1cnc2c(c1)C(=O)N([C@@H](C)CO)C[C@@H](C)[C@H](CN(C)C(=O)NC1CCCC1)O2 | 0 | -3 | 6 | -1 | 13 | -20
C[C@@H]1CN([C@@H](C)CO)S(=O)(=O)c2ccc(/C=C/c3ccccc3)cc2O[C@@H]1CN(C)C(=O)c1ccc2c(c1)OCO2 | 1 | 16 | -6 | 2 | 10 | -9
CC1=CSC2=NC(=O)/C(=C\c3cccn3-c3ccc([N+](=O)[O-])cc3)C(=N)N12 | · | 0 | · | · | · | 237*
CC(=O)Nc1cc(-c2cccc(NS(C)(=O)=O)c2)cn2c(-c3cccc(C(F)(F)F)c3)cnc12 | 0 | -5 | 1 | 3 | -73 | -3
CCn1c(-c2ccccc2)csc1=Nc1ccc(O)cc1 | · | · | -14 | 49* | -7 | -10
CCn1c(CCc2ccccc2)nc2ccccc21 | 0 | -4 | -23* | -4 | 2 | 17
CO[C@H]1CN(C)C(=O)c2ccc(NS(C)(=O)=O)cc2OC[C@H](C)N(C(=O)C2CCOCC2)C[C@@H]1C | 0 | 1 | 3 | -4 | -3 | -4
O=C(c1cc(Cl)nc2ccccc12)N(Cc1nnc(-c2ccc(Cl)cc2)o1)C1CC1 | -2 | · | -27* | -1 | -6 | -47
O=C(COc1ccc2ccccc2c1)NNC(=O)c1cnccn1 | -3 | · | · | · | · | 2
COc1ccc(S(=O)(=O)N2CCCCC2C)cc1 (centres undefined) | 0 | 3 | -3 | 29* | 5 | -3
OCCNC(=S)Nc1cc(Cl)cc(Cl)c1 | · | · | -22* | -3 | 0 | -11
O=C(NC[C@H]1CC[C@H]2[C@H](CN2Cc2cccc(Cl)c2)O1)C1CCC1 | · | · | · | -3 | 67* | ·
CCCCn1c(=O)n(C)c(=O)c2c3c(sc21)COC(C)(C)C3 | · | -2 | · | · | · | 45*
CC[C@H](C)[C@H](NC(N)=O)C(=O)Nc1ccc(C)cc1 | 0 | · | 11 | 4 | 5 | 2
CN(CC(=O)Nc1ccc(Cl)c(Cl)c1)C1CCCCC1 | 75* | -3 | -19 | -1 | -3 | 2
C[C@@H]1CCCCO[C@H](CN(C)C(=O)C2CCCCC2)[C@H](C)CN([C@@H](C)CO)C(=O)c2cc(NS(=O)(=O)c3ccc(Cl)cc3)ccc2O1 | 0 | -1 | -2 | 5 | 12 | -12
